# High-throughput results from PubChem BioAssay.
# HDAC3 inh: HDAC3 deacetylase inhibitors, primary screen, biochemical, fluorescence, cell-free homogeneous; Histone deacetylase 3 (Homo sapiens), O15379; recombinant HDAC3, fluorogenic peptide/trypsin coupled; inhibition, % at 8.3 µM; 0.15% of 320,000 active; AID 2718, 2010; in the data active = inhibition above about 26%, passing the limit was not always enough
# IDE act: human IDE activators in live cells, primary screen, fluorescence polarization, HEK cells, FAbeta-B substrate | Insulin-degrading enzyme (Homo sapiens), P14735 | 0.073% of 340,000 active | FAbeta-B cleavage; 0% vehicle, 100% cell-free pure enzyme wells | activation, % at 5.96 µM;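 active = activation above the mean of all tested compounds plus 3 SD, set per screening campaign, cut at about 17% in these data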
# Target sequence (P14735 whole entry, looked up): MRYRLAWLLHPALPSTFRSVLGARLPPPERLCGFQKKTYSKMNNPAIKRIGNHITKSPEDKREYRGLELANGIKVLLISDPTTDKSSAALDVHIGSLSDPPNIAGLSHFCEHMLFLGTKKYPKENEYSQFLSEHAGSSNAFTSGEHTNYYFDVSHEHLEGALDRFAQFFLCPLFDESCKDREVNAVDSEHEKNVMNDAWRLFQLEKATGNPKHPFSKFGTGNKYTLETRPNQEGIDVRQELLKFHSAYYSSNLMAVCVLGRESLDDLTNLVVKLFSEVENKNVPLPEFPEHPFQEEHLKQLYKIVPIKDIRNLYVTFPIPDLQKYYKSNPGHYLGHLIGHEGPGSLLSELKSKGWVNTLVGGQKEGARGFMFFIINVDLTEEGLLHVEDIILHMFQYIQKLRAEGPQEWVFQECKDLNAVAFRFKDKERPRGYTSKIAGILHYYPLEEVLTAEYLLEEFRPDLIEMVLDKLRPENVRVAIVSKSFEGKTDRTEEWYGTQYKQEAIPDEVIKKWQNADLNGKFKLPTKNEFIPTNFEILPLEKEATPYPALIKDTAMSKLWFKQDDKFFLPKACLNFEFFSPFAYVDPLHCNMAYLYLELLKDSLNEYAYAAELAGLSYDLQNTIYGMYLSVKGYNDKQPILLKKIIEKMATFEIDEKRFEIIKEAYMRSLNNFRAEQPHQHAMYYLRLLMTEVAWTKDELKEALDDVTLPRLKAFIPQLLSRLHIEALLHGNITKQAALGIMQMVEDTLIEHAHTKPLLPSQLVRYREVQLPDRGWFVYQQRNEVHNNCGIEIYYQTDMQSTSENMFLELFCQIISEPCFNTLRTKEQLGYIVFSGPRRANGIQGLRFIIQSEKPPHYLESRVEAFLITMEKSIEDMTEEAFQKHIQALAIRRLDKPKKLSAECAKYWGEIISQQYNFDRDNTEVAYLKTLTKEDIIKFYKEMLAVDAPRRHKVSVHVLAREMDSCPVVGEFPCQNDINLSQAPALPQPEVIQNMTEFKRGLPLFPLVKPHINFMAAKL
# Efflux pump inh: inhibitors of Candida efflux pumps in yeast, primary screen, S. cerevisiae, Nile Red, multiplex. inhibition, % at 10 µM. 0.44% of 330,000 active. S. cerevisiae Candida pump triplex;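 active = plate passing quality check with inhibition over a set limit, or well fluorescence over plate mean plus 4 SD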;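 also: Nile Red retained in pooled yeast measured as flow cytometry median fluorescence; 0% = buffer negative control and 100% = Enniatin B positive control; higher means more Nile Red kept so more efflux inhibition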
# CR mimetic SO: reduction of superoxide in aged yeast, primary screen, HTS. S. cerevisiae aged cells, superoxide DHE fluorescence; stronger effect = lower value. 0.18% of 330,000 active. superoxide response (% of plate mean), % at 10 µM. AID 2690, 2010;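 active = superoxide response under a set limit, about three screen SD below normal, cut at about 65% in these data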;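 also: yeast aged for seven days with compound at 30 °C before DHE staining; 100% = average MFI of all compound-treated wells on the plate with controls excluded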
# Tb MetRS inh: T. brucei MetRS inhibitors, primary screen, biochemical, luminescence; 0.4% of 360,000 active; AID 624268, 2012; inhibition, % at 11.9 µM; methionyl-tRNA synthetase (Trypanosoma brucei brucei); purified T. brucei MetRS, ATP depletion, Kinase-Glo luminescence;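 active = inhibition above a per-plate cutoff of the control wells' mean inhibition plus 3 SD, cut at about 5.5% in these data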;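 also: 0% = DMSO wells median and 100% = median of wells with control inhibitor compound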
#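 Material – parasite MetRS enzyme · Medium – HEPES-MgCl2-KCl buffer plus DTT, spermine, BSA, pyrophosphatase · Reagent – ATP, methionine and E. coli bulk tRNA substrates · Times – 15 min enzyme-compound preincubation, 2 h reaction, 10 min detection, 25 °C · Measured by – luminescence of leftover ATP · Evaluation – percent inhibition relative to median high and low control wells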
# IDE cell inh: human IDE inhibitors in live cells, primary screen, fluorescence polarization, HEK cells, FAbetaB substrate; Insulin-degrading enzyme (Homo sapiens), P14735; FAbetaB cleavage; inhibition, % at 5.59 µM; 0.41% of 320,000 active; AID 434962, 2010;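 active = percent inhibition above the average of all tested compounds plus 3 SD, set per screening campaign, cut at about 16% in these data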;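 also: IDE supplied by intact live HEK cells; FP after avidin binding of uncleaved biotin substrate so inhibition keeps polarization high; 0% = DMSO wells and 100% = 60 µM reference IDE inhibitor Ii1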
# Tb MetRS conf: T. brucei MetRS inhibitors, confirmation, biochemical, luminescence; T. brucei MetRS enzyme, luminescence (ATP depletion); 93% of 1,400 active; shares compounds with Tb MetRS inh; inhibition, % at 11.9 µM; in the data active = inhibition above about 7%
# Jurkat cytotox: Jurkat T cell cytotoxicity, cytotoxicity control for T. brucei MetRS inhibitor project, luminescence, high throughput; inhibition, % at 8.3 µM; 12% of 1,400 active; Jurkat cells viability, ATP luminescence; shares compounds with Tb MetRS inh; in the data active = inhibition above about 15%;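 also: 0% = vehicle and 100% = reference inhibitor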
# TbMetRS FP orth: T. brucei MetRS inhibitors, orthogonal assay for T. brucei MetRS inhibitor project, biochemical, fluorescence polarization | shares compounds with Tb MetRS inh | purified T. brucei MetRS | inhibition, % at 11.9 µM | 44% of 1,400 active; in the data active = inhibition above about 17%;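 also: 0% = vehicle wells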
# Starred values were filed as active, the others as inactive; nt = not tested or not shown. The list is not random: actives were taken first. Their share in the collection is about 1.4%.
SMILES,HDAC3 inh,IDE act,Efflux pump inh,CR mimetic SO,Tb MetRS inh,IDE cell inh,Tb MetRS conf,Jurkat cytotox,TbMetRS FP orth
O=C(NNC(=O)c1ccccc1Cl)c1ccc(-n2cncn2)c([N+](=O)[O-])c1,-6,-1,0,123,7.8*,-4,33*,5,12
CCc1cc(C(=O)NNC(=S)NC2CCCCC2)cs1,0,-3,0,91,0,-4,nt,nt,nt
O=C1CC(N(CCc2ccccc2)C(=S)Nc2ccccc2)C(=O)N1c1ccc(F)cc1 (stereo unspecified),-2,6,0,86,23*,4,32*,1,9
Cc1[nH]c2ccccc2c1C(=O)C(=O)N1CCN(c2cccc(Cl)c2)CC1,2,4,0,102,7.1*,0,15*,-2,3
Cc1cc(C)n(-c2nnc(NC(C)(C)C)nn2)n1,2,5,0,91,-1,5,nt,nt,nt
O=S(=O)(Nn1c(O)c(C=C2N=c3ccccc3=N2)sc1=S)c1ccccc1,nt,-1,0,96,55*,-4,65*,-5,39*
O=C(NCc1n[nH]c(=S)n1Cc1ccccc1)c1ccc(Cl)cc1Cl,4,-4,0,98,5.8*,-1,13*,1,5
CN(CC(=O)Nc1cccc(F)c1)C(=O)c1ccc(-n2cncn2)c([N+](=O)[O-])c1,-3,2,0,95,51*,5,84*,0,51*
O=C1[C@@H]2Cc3c([nH]c4ccccc34)C(c3cccc([N+](=O)[O-])c3)N2C(=O)CN1C1CCN(Cc2ccccc2)CC1 (stereo partly specified),13,2,0,100,91*,1,94*,0,74*
Cc1noc(C)c1C(=O)Nc1cc(S(=O)(=O)N2CCCCC2)ccc1N(C)C,nt,1,nt,nt,0,nt,nt,nt,nt
CCNC(=S)NNC(=O)c1ccc(S(=O)(=O)NCc2ccco2)cc1,-3,1,0,93,6.2*,3,25*,6,12
CCc1ccc(NC(=O)CCn2nc(C)c(S(=O)(=O)N3CCCCC3)c2C)cc1,4,6,0,81,0,3,nt,nt,nt
O=C(c1cccc(F)c1)N1CCC(c2nc3ccccc3s2)CC1,1,5,0,105,0,-3,nt,nt,nt
COc1ccc(C2NC(=O)c3ccccc3O2)cc1 (stereo unspecified),-1,5,0,97,0,1,nt,nt,nt
CN1CCCN(C(=O)/C=C/c2ccc(Cl)cc2Cl)CC1,2,1,0,113,8.0*,3,17*,-6,1
COC(=O)C[C@H]1C=C[C@@H](NC(=O)c2ccncc2)[C@@H](CO)O1,nt,nt,nt,nt,0,nt,nt,nt,nt
COC(=O)[C@]1(Cc2ccccc2)N[C@H](CN(C)C(=O)c2ccc(C)cc2)[C@@H]2C(=O)N(Cc3ccccc3)C(=O)[C@@H]21,nt,2,0,90,-1,3,nt,nt,nt
CSc1ncc(C(=O)O)c(C)n1,-12,2,0,99,0,-2,nt,nt,nt
C/C(CC(=O)Nc1ccc(Cl)c(C(F)(F)F)c1)=N\NC(=O)c1ccccc1O,0,5,0,101,16*,-2,93*,28*,91*
